In ChEMBL document CHEMBL1135937, “Further studies on conformationally constrained tricyclic tropane analogues and their uptake inhibition at monoamine transporter sites: synthesis of (Z)-9-(substituted arylmethylene)-7-azatricyclo[4.3.1.0(3,7)]decanes as a novel class of serotonin transporter inhibitors” (J Med Chem, 2002):

Columns and labels:
[1] = molecular target: Sodium-dependent dopamine transporter (Rattus norvegicus, UniProt P23977); assay: Ability to inhibit high affinity reuptake of [3H]DA from dopamine transporter into nerve endings synaptosomes; type: subcellular, Brain
How it was run: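 Rat striatal P2 synaptosomes in modified KRH buffer (pH 7.4, with nialamide), preincubated with drug for 30 min at 4 °C, then 15 min at 37 °C. Uptake of [3H]DA (~5 nM final) ran for 5 min and was stopped by cold Na-free buffer and filtration. IC50 from six concentrations in triplicate; Ki by Cheng–Prusoff, 2–4 experiments.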

[2] = molecular target: Norepinephrine transporter (Rattus norvegicus, UniProt Q9WTR4); assay: Ability to inhibit high affinity reuptake of [3H]-NE (Norepinephrine transporter) into nerve ending synaptosomes prepared from brain regions; type: subcellular
[3] = molecular target: Sodium-dependent serotonin transporter (Rattus norvegicus, UniProt P31652); assay: Inhibition of high affinity re-uptake of [3H]5-HT (serotonin) into nerve ending synaptosomes; type: subcellular, Brain
How it was run: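 Synaptosomes (P2) from rat midbrain in modified KRH buffer (pH 7.4, with nialamide), preincubated with drug for 30 min at 4 °C, then 15 min at 37 °C. [3H]5-HT (~5 nM final) uptake ran for 5 min, then filtration and scintillation counting. IC50 from six concentrations in triplicate; Ki by Cheng–Prusoff, 2–4 experiments.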

[4] = Uptake ratio Ki of dopamine relative to serotonin (5-HT) at monoamine transporter
[5] = Uptake ratio Ki of norepinephrine relative to dopamine at monoamine transporter
[6] = Uptake ratio Ki of norepinephrine relative to serotonin (5-HT) at monoamine transporter

Sequence of Norepinephrine transporter (Q9WTR4 whole entry): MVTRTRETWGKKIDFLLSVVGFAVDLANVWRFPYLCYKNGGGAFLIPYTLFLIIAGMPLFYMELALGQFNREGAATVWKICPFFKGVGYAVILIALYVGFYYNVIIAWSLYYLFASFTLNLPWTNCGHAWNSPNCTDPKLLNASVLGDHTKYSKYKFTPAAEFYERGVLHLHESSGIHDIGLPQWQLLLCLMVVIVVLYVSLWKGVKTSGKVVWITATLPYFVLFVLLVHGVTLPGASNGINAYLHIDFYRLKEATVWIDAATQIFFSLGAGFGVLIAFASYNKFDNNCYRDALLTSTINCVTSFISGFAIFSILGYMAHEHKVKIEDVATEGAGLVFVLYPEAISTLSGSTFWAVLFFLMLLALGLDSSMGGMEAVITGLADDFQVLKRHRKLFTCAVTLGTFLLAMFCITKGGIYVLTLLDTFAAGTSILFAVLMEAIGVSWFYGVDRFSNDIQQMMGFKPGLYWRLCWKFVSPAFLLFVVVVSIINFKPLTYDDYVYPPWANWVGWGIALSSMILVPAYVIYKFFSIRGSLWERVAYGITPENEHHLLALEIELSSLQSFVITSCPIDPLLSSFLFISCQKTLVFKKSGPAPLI
Sequence of Sodium-dependent serotonin transporter (P31652 whole entry): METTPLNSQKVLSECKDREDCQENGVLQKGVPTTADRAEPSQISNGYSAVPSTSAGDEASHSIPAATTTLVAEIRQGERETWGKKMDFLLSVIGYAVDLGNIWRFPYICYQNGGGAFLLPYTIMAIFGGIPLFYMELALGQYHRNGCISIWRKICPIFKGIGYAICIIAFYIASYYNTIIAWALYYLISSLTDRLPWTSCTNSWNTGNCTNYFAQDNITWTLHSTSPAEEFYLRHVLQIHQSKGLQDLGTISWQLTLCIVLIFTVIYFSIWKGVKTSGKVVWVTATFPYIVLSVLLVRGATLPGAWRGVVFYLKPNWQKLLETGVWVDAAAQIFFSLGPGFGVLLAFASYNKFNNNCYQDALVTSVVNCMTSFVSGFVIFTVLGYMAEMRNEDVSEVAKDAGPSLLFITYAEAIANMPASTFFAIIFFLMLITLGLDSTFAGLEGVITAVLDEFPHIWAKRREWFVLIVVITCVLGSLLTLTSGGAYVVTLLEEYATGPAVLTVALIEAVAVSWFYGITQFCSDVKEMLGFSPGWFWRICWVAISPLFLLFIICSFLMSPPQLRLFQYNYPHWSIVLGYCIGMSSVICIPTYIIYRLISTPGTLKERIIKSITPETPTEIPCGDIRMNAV
Sequence of Sodium-dependent dopamine transporter (P23977 whole entry): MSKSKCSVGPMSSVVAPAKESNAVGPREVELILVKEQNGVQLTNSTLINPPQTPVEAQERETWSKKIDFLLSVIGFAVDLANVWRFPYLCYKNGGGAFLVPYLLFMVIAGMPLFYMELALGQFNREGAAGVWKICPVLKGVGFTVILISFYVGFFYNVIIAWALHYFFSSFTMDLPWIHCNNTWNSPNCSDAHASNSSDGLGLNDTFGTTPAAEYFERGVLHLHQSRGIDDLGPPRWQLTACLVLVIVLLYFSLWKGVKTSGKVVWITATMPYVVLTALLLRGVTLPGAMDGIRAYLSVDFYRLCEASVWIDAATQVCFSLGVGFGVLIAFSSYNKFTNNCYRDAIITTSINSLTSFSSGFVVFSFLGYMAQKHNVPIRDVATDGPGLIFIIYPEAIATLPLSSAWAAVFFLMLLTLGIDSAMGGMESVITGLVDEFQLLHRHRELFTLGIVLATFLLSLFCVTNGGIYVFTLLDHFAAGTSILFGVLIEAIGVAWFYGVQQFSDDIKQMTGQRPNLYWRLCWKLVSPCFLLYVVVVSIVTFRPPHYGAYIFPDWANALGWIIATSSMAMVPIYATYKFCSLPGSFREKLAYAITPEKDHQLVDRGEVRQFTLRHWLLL

Row | SMILES | Ki [1] [nM] | Ki [2] [nM] | Ki [3] [nM] | Ratio [4] | Ratio [5] | Ratio [6]
1 | COC(=O)C1C2CC3CCC1N3C/C2=C\c1cccc(Cl)c1 (stereo not drawn) | 7780 | 231 | 53.6 | 145 | 0.03 | 4.3
2 | COC(=O)C1C2CC3CCC1N3C/C2=C\c1ccc(/C=C2\CN3C4CCC3C(C(=O)OC)C2C4)cc1 (stereo not drawn) | 38900 | 33400 | 993 | 39.2 | 0.86 | 34
3 | COC(=O)C1C2CC3CCC1N3C/C2=C\c1ccccc1 (stereo not drawn) | 481 | 53 | 1140 | 0.42 | 0.11 | 0.05
4 | O=C(Oc1ccccc1)C1C2CC3CCC1N3C/C2=C\c1ccc(Cl)c(Cl)c1 (stereo not drawn) | 4440 | 2410 | 48.3 | 91.9 | 0.54 | 49.9
5 | CNC(=O)C1C2CC3CCC1N3C/C2=C\c1ccc(Cl)c(Cl)c1 (stereo not drawn) | 3780 | 417 | 29.8 | 127 | 0.11 | 14
6 | COC(=O)C1C2CC3CCC1N3C/C2=C\c1cc2ccccc2c2ccccc12 (stereo not drawn) | 1640 | 13000 | 233 | 7 | 7.93 | 56
7 | COC(=O)C1C2CC3CCC1N3C/C2=C\c1ccc2ccccc2c1 (stereo not drawn) | 735 | 157 | 21 | 35 | 0.21 | 7.5
8 | COC(=O)C1C2CC3CCC1N3C/C2=C\c1cccc(Cl)c1Cl (stereo not drawn) | 850 | 1210 | 354 | 2.4 | 1.42 | 3.4
9 | COC(=O)C1C2CC3CCC1N3C/C2=C\c1ccc(I)c(Cl)c1 (stereo not drawn) | 3140 | 272 | 1.8 | 1740 | 0.09 | 151
10 | COC(=O)C1C2CC3CCC1N3C/C2=C\c1ccc(C)cc1 (stereo not drawn) | 649 | 146 | 15 | 43.3 | 0.22 | 9.7
11 | O=C(OCC1C2CC3CCC1N3C/C2=C\c1ccc(I)cc1)c1ccccc1 (stereo not drawn) | > 10000 | 8190 | – | > 100000 | < 0.82 | 81900
12 | O=C(OCC1C2CC3CCC1N3C/C2=C\c1ccc(Cl)c(Cl)c1)c1ccc2ccccc2c1 (stereo not drawn) | > 10000 | 5950 | 9.3 | > 1070 | < 0.6 | 640
13 | Cc1ccc(/C=C2\CN3C4CCC3C(COC(=O)c3ccccc3)C2C4)cc1Cl (stereo not drawn) | > 10000 | > 10000 | 2 | > 20000 | – | > 20000
14 | COC(=O)C1C2CC3CCC1N3C/C2=C\c1cccc2ccccc12 (stereo not drawn) | 9720 | 5370 | 121 | 80.3 | 0.55 | 44
15 | O=C(OCC1C2CC3CCC1N3C/C2=C\c1ccc(Br)c(Cl)c1)c1ccccc1 (stereo not drawn) | > 10000 | 3840 | 3.2 | > 3120 | < 0.38 | 1200
16 | CC(C)OC(=O)C1C2CC3CCC1N3C/C2=C\c1ccc(Cl)c(Cl)c1 (stereo not drawn) | 1290 | 325 | 85.7 | 15 | 0.25 | 3.8
17 | Clc1ccc(/C=C2\CN3C4CCC3C(COc3ccc(I)cc3)C2C4)cc1Cl (stereo not drawn) | 13700 | 2510 | 1170 | 11.7 | 0.18 | 2.1
18 | CC(=O)OCC1C2CC3CCC1N3C/C2=C\c1ccc2ccccc2c1 (stereo not drawn) | 652 | 672 | 4.4 | 148 | 1.03 | 153
19 | COC(=O)C1C2CC3CCC1N3C/C2=C\c1ccc(C)c(C)c1 (stereo not drawn) | – | 659 | 10.1 | – | – | 65
20 | O=C(OCC1C2CC3CCC1N3C/C2=C\c1ccc(Br)cc1)c1ccccc1 (stereo not drawn) | 3300 | 4470 | 3.95 | 835 | 1.35 | 1130
21 | COC(=O)C1C2CC3CCC1N3C/C2=C\c1ccc(Cl)c(Cl)c1 (stereo not drawn) | 1920 | 1000 | 20 | 96 | 0.52 | 50
22 | COC(=O)C1C2CC3CCC1N3C/C2=C\c1ccc(Cl)cc1 (stereo not drawn) | 853 | 208 | 34.3 | 24.8 | 0.24 | 6
23 | COC(=O)C1C2CC3CCC1N3C/C2=C\c1ccc(OC)cc1 (stereo not drawn) | 3130 | 187 | 56 | 55.9 | 0.06 | 3.3

Row | SMILES | Ki [1] [nM] | Ki [2] [nM] | Ki [3] [nM] | Ratio [4] | Ratio [5] | Ratio [6]
24 | COC(=O)C1C2CC3CCC1N3C/C2=C\c1ccc(F)cc1 (stereo not drawn) | 6620 | 584 | 335 | 19.7 | 0.09 | 1.7
25 | O=C(OCC1C2CC3CCC1N3C/C2=C\c1ccc(I)c(Cl)c1)c1ccccc1 (stereo not drawn) | > 10000 | > 10000 | – | > 6e+06 | – | > 6e+06
26 | CN(C)C(=O)C1C2CC3CCC1N3C/C2=C\c1ccc(Cl)c(Cl)c1 (stereo not drawn) | 6680 | 2020 | 28.9 | 231 | 0.3 | 69.9
27 | CC(=O)OCC1C2CC3CCC1N3C/C2=C\c1ccc(Cl)c(Cl)c1 (stereo not drawn) | 1870 | 638 | 1.6 | 1170 | 0.34 | 399
28 | COC(=O)C1C2CC3CCC1N3C/C2=C\c1ccc(Br)c(Cl)c1 (stereo not drawn) | 5420 | 459 | 2.3 | 2360 | 0.08 | 200
29 | COC(=O)C1C2CC3CCC1N3C/C2=C\c1ccc2ccc3cccc4ccc1c2c34 (stereo not drawn) | 9920 | – | 860 | 11.5 | – | –
30 | COC(=O)C1C2CC3CCC1N3C/C2=C\c1ccc(C(F)(F)F)cc1 (stereo not drawn) | – | 1830 | 12.6 | – | – | 145
31 | O=C(CCCCCCCCCC(=O)OCC1C2CC3CCC1N3C/C2=C\c1ccc(Cl)c(Cl)c1)OCC1C2CC3CCC1N3C/C2=C\c1ccc(Cl)c(Cl)c1 (stereo not drawn) | > 10000 | > 10000 | 8.5 | > 1170 | – | > 1170
32 | O=C(OCC1C2CC3CCC1N3C/C2=C\c1ccc(Cl)c(Cl)c1)c1ccccc1 (stereo not drawn) | 14100 | 3070 | 3.1 | 4550 | 0.22 | 990
33 | CC(=O)OCC1C2CC3CCC1N3C/C2=C\c1cccc(Cl)c1 (stereo not drawn) | 5980 | 1180 | 92.9 | 64.4 | 0.2 | 12.7
34 | Clc1ccc(/C=C2\CN3C4CCC3C(/C=C\c3ccccc3)C2C4)cc1Cl (stereo not drawn) | 2110 | 2790 | 245 | 8.6 | 1.32 | 11.4
35 | COC(=O)C1C2CC3CCC1N3C/C2=C\c1ccc(F)c(F)c1 (stereo not drawn) | 7440 | 394 | 101 | 73.7 | 0.05 | 3.9
36 | COC(=O)C1C2CC3CCC1N3C/C2=C\c1cc(Cl)cc(Cl)c1 (stereo not drawn) | 5600 | 4100 | 437 | 12.8 | 0.73 | 9.4
37 | COC(=O)C1C2CC3CCC1N3C/C2=C\c1ccc(C(C)C)cc1 (stereo not drawn) | – | 1110 | 10.2 | – | – | 109
38 | CCC(=O)C1C2CC3CCC1N3C/C2=C\c1ccc(Cl)c(Cl)c1 (stereo not drawn) | 6840 | 651 | 2.2 | 3110 | 0.1 | 296
39 | O=C(OCC1C2CC3CCC1N3C/C2=C\c1cccc(Cl)c1)c1ccccc1 (stereo not drawn) | 4040 | 6580 | 11 | 367 | 1.63 | 598
40 | CON(C)C(=O)C1C2CC3CCC1N3C/C2=C\c1ccc(Cl)c(Cl)c1 (stereo not drawn) | 8620 | 396 | 30.7 | 281 | 0.05 | 12.9
41 | O=C(OCC1C2CC3CCC1N3C/C2=C\c1ccc2ccccc2c1)c1ccccc1 (stereo not drawn) | 5530 | 3220 | 0.1 | 55300 | 0.58 | 32200
42 | COC(=O)C1C2CC3CCC1N3C/C2=C\c1ccc(I)cc1Cl (stereo not drawn) | 6640 | 508 | 74 | 89.7 | 0.08 | 6.9
43 | COC(=O)C1C2CC3CCC1N3C/C2=C\c1ccc(Br)cc1 (stereo not drawn) | 495 | 178 | 11 | 45 | 0.36 | 16
44 | O=C(OCC1C2CC3CCC1N3C/C2=C\c1ccc(Cl)c(Cl)c1)c1ccc(I)cc1 (stereo not drawn) | 17700 | 8590 | 48.7 | 363 | 0.48 | 176
45 | COC(=O)C1C2CC3CCC1N3C/C2=C\c1ccc(C)c(Cl)c1 (stereo not drawn) | > 10000 | 198 | 6.4 | > 1560 | < 0.02 | 31
